# SENP1 FRET inh: human SENP1 catalytic domain inhibitors, primary screen, biochemical, FRET, uHTS. Sentrin-specific protease 1 (Homo sapiens), Q9P0U3. recombinant SENP1 catalytic domain, CyPet-SUMO1-YPet FRET cleavage. inhibition, % at 10 µM. hit rate 0.21% among 360,000. AID 624204, 2012;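 active means inhibition at least 30% at 10 µM, raw YFP signal under a set limit, fluorescence ratio 0.5 to 1.5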;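 further: 0% = enzyme with DMSO and 100% = no enzyme wells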
#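 Controls: no-enzyme wells low, DMSO-plus-enzyme wells high control. Test system: human recombinant His6-tagged SENP1 catalytic domain enzyme. Reagent: SFCypet-SUMO1-SFYpet FRET protein substrate, 25 nM final. Doses: one dose per compound, 10 µM, 0.5% DMSO. Detection: FRET, CFP and YFP emission. Timing: 50 min reaction at room temperature.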
# M18AAP inhibitor: PfM18AAP inhibitors, malaria aminopeptidase, primary screen, biochemical, QFRET, recombinant enzyme | M18 aspartyl aminopeptidase (Plasmodium falciparum 3D7) | H-Glu-NHMec fluorogenic cleavage | inhibition, % at 7.35 µM | hit rate 1.2% among 290,000 | AID 1822, 2009;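 active means inhibition above the campaign mean inhibition over all tested compounds plus 3 SD, cut at about 28% in these data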;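 further: 0% = plate median of test compound wells and 100% = 2 mM ZnCl2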
# Fh CTSL1 inh: Fasciola hepatica cathepsin L1 inhibitors, primary screen, counter-screen for PFM18AAP inhibitor project, biochemical, QFRET, fluorogenic peptide substrate; recombinant F. hepatica cathepsin L1, Z-Leu-Arg-MCA fluorescence; inhibition, % at 5.96 µM; hit rate 0.49% among 300,000; AID 1906, 2009;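 active means inhibition above the mean of all tested compounds plus 3 SD, set per screening campaign, cut at about 17% in these data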;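 further: 0% = plate median of test compound wells and 100% = 1 µM Z-Phe-Ala-diazomethylketone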
# FXN GAA850 act: FXN promoter activators, primary screen, cell-based, luciferase luminescence, HEK293 lucGAA850 | HEK293 lucGAA850 FXN promoter luciferase reporter, 24 h; percent of 10 µM SAHA response | activation, % at 6 µM | hit rate 0.56% among 360,000;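 active means activation above the average of all compounds screened plus 3 SD, cutoff fixed separately per campaign, cut at about 7.5% in these data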;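 further: 0% = DMSO wells and 100% = 10 µM SAHA wells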
# HDAC3 inh: HDAC3 deacetylase inhibitors, primary screen, biochemical, fluorescence, cell-free homogeneous; Histone deacetylase 3 (Homo sapiens), O15379; recombinant HDAC3, fluorogenic peptide/trypsin coupled; hit rate 0.15% among 320,000; AID 2718, 2010; inhibition, % at 8.3 µM; in the data active means inhibition above about 26%, passing the limit was not always enough
# AHR act: AHR activators, primary screen, cell-based, luminescence, luciferase reporter, human; Aryl hydrocarbon receptor (Homo sapiens), P35869; AHR-responsive luciferase reporter cells; activation, % at 5 µM; hit rate 2.5% among 320,000; AID 2796, 2010; in the data active means activation above about 47%;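 further: 0% = vehicle wells and 100% = reference agonist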
# AHR act confirm: AHR activators, confirmation, cell-based, luminescence, luciferase reporter, human; AID 2845, 2010; activation, % at 9 µM; hit rate 87% among 2,300; shares compounds with AHR act; human cells, AHR-responsive luciferase reporter; in the data active means activation above about 49%;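 further: HepG2 hepatoma cells carrying a DRE-driven firefly luciferase reporter; 0% = vehicle wells and 100% = reference agonist wells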
# PXR counter: human PXR activators, counter-screen for AHR activator project, cell-based, luciferase luminescence; shares compounds with AHR act; cell-based PXR reporter; activation, % at 11.6 µM; hit rate 88% among 2,300; in the data active means activation above about 11%;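 further: human hepatoma DPX-2 cells expressing full-length human PXR; 0% = DMSO and 100% = reference agonist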
# Target sequence (O75469 whole entry, looked up): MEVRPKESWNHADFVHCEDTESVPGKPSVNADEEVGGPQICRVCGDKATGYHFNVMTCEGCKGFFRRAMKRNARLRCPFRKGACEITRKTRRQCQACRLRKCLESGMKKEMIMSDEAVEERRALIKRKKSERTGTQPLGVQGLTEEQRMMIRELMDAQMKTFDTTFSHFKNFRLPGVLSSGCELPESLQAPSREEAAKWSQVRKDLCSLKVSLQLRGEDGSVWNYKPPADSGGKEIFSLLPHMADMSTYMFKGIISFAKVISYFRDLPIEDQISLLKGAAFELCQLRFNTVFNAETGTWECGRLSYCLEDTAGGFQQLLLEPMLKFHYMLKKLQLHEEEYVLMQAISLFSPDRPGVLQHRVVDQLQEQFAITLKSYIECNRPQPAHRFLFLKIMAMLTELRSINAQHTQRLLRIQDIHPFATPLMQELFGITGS
# The depositor's hits bear a star; u = inconclusive; x = not tested or not shown. Shown are actives, neighbours in structure and some others; about 4.2% of the full set was active somewhere.
SMILES,SENP1 FRET inh,M18AAP inhibitor,Fh CTSL1 inh,FXN GAA850 act,HDAC3 inh,AHR act,AHR act confirm,PXR counter
Cn1c(=O)n(C)c2cc(NC(=O)c3cccc([N+](=O)[O-])c3)c(Br)cc21,0.4,-3.8,0.7,1.0,1.6,101.0*,101.5*,9.8
CCc1ccc(C#CC2=CC(=O)CC(C)(C)C2)cc1,0.2,x,x,-0.8,x,x,x,x
N#Cc1ccc(C(=O)Nc2cc(S(=O)(=O)Nc3ccc(Cl)cc3)ccc2N2CCCCC2)cc1,10.4,-2.7,2.0,1.4,0.0,104.9*,57.7*,119.1*
COc1ccc2c(C)nc(Nc3nc(C)cc(C)n3)nc2c1,-18.4,8.0,0.9,-4.6,-4.2,108.7*,100.9*,20.8*
COc1ccc(NS(=O)(=O)c2ccc3oc(Nc4ccc5c(c4)OCCO5)nc3c2)cc1,2.1,-3.2,-0.9,-1.4,2.7,87.1*,60.2*,19.0*
O=C(Nc1ccccc1)C1Cc2c(-c3ccc(Cl)cc3)ccnc2O1 (centres undefined),2.5,x,x,1.0,x,x,x,x
CCCCc1cc2c(c(NC(C)=O)n1)c(=O)oc1ccccc12,x,0.5,1.5,x,2.6,94.5*,98.7*,x
Cc1cc(C)c(S(=O)(=O)Nc2nccs2)c(C)c1,-0.7,1.8,-1.1,0.8,5.4,0.4,x,x
CCCOc1ccc2[nH]c(C(=O)N/N=C/c3cc(OC)c(OC)c(OC)c3)cc2c1,0.3,-2.7,3.6,1.0,-4.1,35.0,x,x
Cc1nc2sc3c(c2c(=O)o1)CCCC3,1.1,-5.6,-0.5,-0.1,1.7,11.6,x,x
COc1ccc(NS(=O)(=O)c2cc(C(=O)N(C)CCc3ccccn3)ccc2Cl)cc1,0.1,x,x,-3.3,x,x,x,x
O=C(Nc1ccc(C(F)(F)F)cc1)c1ccc2nc[nH]c2c1,1.3,-3.6,-2.9,3.5,1.3,105.6*,97.9*,10.5*
O=C1c2cccc(NCCNCCO)c2C(=O)c2cccc(NCCNCCO)c21,-3.8,x,x,-3.0,x,x,x,x
Cc1ccc(NC(=O)c2oc3ccccc3c2NC(=O)C2CC2)cc1,-0.7,3.5,-3.7,1.2,0.6,121.7*,65.2*,32.5*
CCOc1ccc(NC(=O)c2oc3ccccc3c2NC(=O)CC)cc1,x,0.8,-0.7,x,13.3,95.0*,57.9*,29.3*
C/C(=N/Nc1ccc(F)cc1)c1ccc(Cl)s1,-1.3,-6.6,3.4,0.1,x,84.5*,67.9*,x
COc1ccc(Cl)cc1C(=O)NNC(=O)c1[nH]c(C)c(C(C)=O)c1C,2.3,x,x,0.0,5.1,81.1*,96.3*,49.8*
CC(=O)Nc1ccc(S(=O)(=O)c2ccnc3cc(Cl)ccc23)cc1,0.0,x,x,-0.9,x,x,x,x
N#Cc1nc(-c2ccccc2)oc1NCCCn1ccnc1,1.9,-1.4,3.1,0.6,-28.8,98.6*,104.2*,28.3*
Cc1ccc(-n2cc(C(=O)c3ccc(N4CCN(C)CC4)cc3)nn2)cc1Cl,-2.2,-16.2,7.6,-0.9,6.4,89.6*,0.7,14.9*
Cc1c(/C(Cc2ccccc2)=N/O)c2ccccc2n1C,-2.8,-1.3,4.0,1.3,-5.4,88.4*,111.1*,178.2*
COC(=O)N/N=C1/C/C(=N\NC(=O)OC)c2ccccc21,1.9,-13.6,4.0,0.4,u,115.2*,113.1*,9.3
CCc1nc2cc(C)nn2c2nc3ccccc3n12,-2.0,4.8,5.3,4.0,-1.0,90.9*,98.9*,29.6*
O=C(c1ccccc1)c1ccccc1N1C(=O)C=CC1=O,3.9,-85.3,2.3,-0.3,-0.3,-2.7,x,x
O=C(COc1ccc(F)cc1)N1CCC(Cc2ccccc2)CC1,-0.5,-3.3,2.6,-0.4,3.2,0.8,x,x
CCCCNC(=O)c1nc(C2CCNCC2)oc1-c1cccc(C(F)(F)F)c1,1.3,x,x,x,x,x,x,x

# Source: PubChem BioAssay (several laboratories)
